# In ChEMBL document CHEMBL1141571, “Design, synthesis, and trypanocidal activity of new aminoadamantane derivatives” (J Med Chem, 2008):
# Where a name gives a salt, the structure may show the parent alone.
# Tested on: Trypanosoma brucei
# Experiment: Antitrypanosomal activity against Trypanosoma brucei
# Format: functional, organism-based
# Outline: (§1)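 In vitro assay against bloodstream-form T. brucei grown at pH 7.4. Concentrations inhibiting growth by 50% (IC50) and 90% (IC90) were calculated. Values are the mean of triplicate experiments ± SEM.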
row,IC50 [nM],SMILES
1,520,NC12CC3CC(C1)CC(C1CCCCC1)(C3)C2
2,330,NC1CCC(C23CC4CC(CC(C4)C2)C3)CC1 (configuration not stated)
3,620,NCCC12CC3CC(C1)CC(c1ccccc1)(C3)C2

# Tested on: Trypanosoma brucei
# Experiment: Antitrypanosomal activity against Trypanosoma brucei 427 at pH 7.4
# Format: functional, organism-based
# Outline: as §1
SMILES,IC50 [nM],IC90 [nM]
CCCCCCCCC12CC3CC(CC(C3)C1N)C2 (configuration not stated),800,1060
CCCCCCCCCCC12CC3CC(CC(C3)C1N)C2 (configuration not stated),480,670
CCCCCCCCCCCCCCC12CC3CC(CC(C3)/C1=N\NC(N)=S)C2,420,540
CCCCCCCCCCCCC12CC3CC(CC(C3)C1NCC)C2 (configuration not stated),590,1060
CCCCCCCCCCC12CC3CC(CC(C3)C1NCC)C2 (configuration not stated),1090,1650
CCCCCCCCCCCCC12CC3CC(CC(C3)C1N)C2 (configuration not stated),470,670
CCCCCCCCCCCCCCC12CC3CC(CC(C3)/C1=N\NC(=N)N)C2,840,1300
CCCCCCCCCCCCCCC12CC3CC(CC(C3)C1N)C2 (configuration not stated),920,1980
CCCCCCC12CC3CC(CC(C3)C1NCC)C2 (configuration not stated),> 2000,
CCCCCCCCC12CC3CC(CC(C3)/C1=N\NC(=N)N)C2,> 6000,
CCCCCCCCCCC12CC3CC(CC(C3)/C1=N\NC(=N)N)C2,90,110
CC(N)C12CC3CC(CC(C3)C1)C2 (configuration not stated) [RIMANTADINE HYDROCHLORIDE],,14000

# The remaining lines, values ahead:
IC50 [nM],IC90 [nM],SMILES
2810,5640,CCCCCCC12CC3CC(CC(C3)/C1=N\NC(N)=S)C2
410,470,N=C(N)N/N=C1\C2CC3CC(C2)CC1(Cc1ccccc1)C3
1320,1730,CCCCCCC12CC3CC(CC(C3)C1N)C2 (configuration not stated)
> 6000,,CCCCCCC12CC3CC(CC(C3)/C1=N\NC(=N)N)C2
2070,2650,NC1C2CC3CC(C2)CC1(Cc1ccccc1)C3 (configuration not stated)
2120,2810,N=C(N)N/N=C1\C2CC3CC(C2)CC1(c1ccccc1)C3
> 132000,> 132000,NC12CC3CC(CC(C3)C1)C2 [AMANTADINE HYDROCHLORIDE]
